Compound activity (PubChem BioAssay)
This is a sample that favours compounds with a hit; in the whole collection about 3.5% have one here.
MrgX1 agonist – agonists of human MrgX1 receptor, primary screen, HEK293 cells, Fluo-4 calcium flux. Fluo-4 calcium fluorescence, agonist mode; hits give high values. B-score at 10 µM. hit rate 0.44% among 310,000. AID 588627, 2011;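 active = calcium response B-score plate-corrected fluorescence ratio at least 3 library SD, with starting fluorescence B-score inside 5 SD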
Target sequence (Q96LB2 whole entry, looked up): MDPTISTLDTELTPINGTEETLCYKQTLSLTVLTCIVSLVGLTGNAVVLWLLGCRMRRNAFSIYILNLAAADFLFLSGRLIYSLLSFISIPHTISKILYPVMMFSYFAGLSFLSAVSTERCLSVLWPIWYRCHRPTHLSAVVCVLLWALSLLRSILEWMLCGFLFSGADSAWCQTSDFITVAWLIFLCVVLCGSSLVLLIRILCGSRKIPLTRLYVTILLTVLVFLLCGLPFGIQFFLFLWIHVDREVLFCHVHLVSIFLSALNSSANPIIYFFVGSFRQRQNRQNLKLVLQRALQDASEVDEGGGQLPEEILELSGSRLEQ
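times = overnight plating, then 30 min 37 °C plus 30 min room-temperature dye loading | assay system = stable human MrgX1 HEK293 cell line | input = fifteen thousand cells per well | signal = kinetic calcium dye fluorescence, Fluo-4 NW | dosing = compound delivered in addition one of three | read-out = B-scored fluorescence response ratio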
MrgX1 PAM – positive allosteric modulators of MrgX1, primary screen, HEK293 cells, Fluo-4 calcium flux. Mas-related G-protein coupled receptor member X1 (Homo sapiens), Q96LB2. FDSS; hits give high values. B-score at 10 µM. hit rate 0.63% among 310,000;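 active = plate-corrected calcium response at least 3 library SD above typical, normal starting fluorescence, not activating the receptor alone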;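 note: compound read alongside a low EC10 to EC30 dose of BAM8-22 agonist; peak minus trough fluorescence over baseline measured at the second addition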
RGS4 act – RGS4 potentiators or activators, primary screen, cell-based, HEK293 M3R inducible RGS4, calcium flux | carbachol calcium flux Fluo4; hits give low values | B-score at 10 µM | hit rate 0.92% among 310,000 | AID 463111, 2010;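 active = B-score of the integrated calcium signal more than 4 SD below the library mean, with starting fluorescence not abnormally high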;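 note: negative B-score means reduced calcium response which marks RGS4 activation or potentiation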
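Assay system: Inducible-RGS4 HEK293 cells carrying M3 receptor | Schedule: Compound preincubation 20 min at room temperature before agonist | Signal: Kinetic calcium fluorescence imaging with Fluo4-AM dye, 2 µM | Read-out basis: B score from integrated fluorescence ratio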
MrgX1 antag – antagonists of human MrgX1 receptor, primary screen, HEK293 cells, Fluo-4 calcium flux; Mas-related G-protein coupled receptor member X1 (Homo sapiens), Q96LB2; BAM8-22 antagonism; hits give low values; B-score at 10 µM; hit rate 1.3% among 310,000; AID 588676, 2011;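 active = calcium-response B-score plate-corrected more than 3 library SD below zero, starting fluorescence within 5 deviations, no agonist response on first addition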;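 note: peak minus trough fluorescence over baseline after final BAM8-22 challenge near maximal dose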
RGS4 inh – RGS4 inhibitors, primary screen, cell-based, HEK293 M3R inducible RGS4, calcium flux. Regulator of G-protein signaling 4 (Homo sapiens), P49798. Fluo-4 calcium flux; hits give high values; triggered by carbachol at its EC20. B-score at 10 µM. hit rate 0.45% among 310,000;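 active = B-score, a plate-corrected calcium signal, over three deviations above library mean, with baseline fluorescence within five deviations of library mean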;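 note: RGS4 expression induced by doxycycline in cells with stable M3 receptor; B-score is computed from the integrated fluorescence ratio over baseline after carbachol; higher B-score means a larger calcium signal and so more RGS4 inhibition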
Target sequence (P49798 whole entry, looked up): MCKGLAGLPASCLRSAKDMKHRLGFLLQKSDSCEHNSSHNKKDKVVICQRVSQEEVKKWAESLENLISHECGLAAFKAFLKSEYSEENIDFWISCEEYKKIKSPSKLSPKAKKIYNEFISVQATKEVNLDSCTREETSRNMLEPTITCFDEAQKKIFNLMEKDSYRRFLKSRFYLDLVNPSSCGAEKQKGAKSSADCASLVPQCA
Starred values were filed as active, the others as inactive; i = inactive.

SMILES	MrgX1 agonist	MrgX1 PAM	RGS4 act	MrgX1 antag	RGS4 inh
COc1ccc2sc(N(CCCN(C)C)C(=O)c3ccc(S(=O)(=O)N4CCCc5ccccc54)cc3)nc2c1	i	i	-9.54*	i	i
Cc1ccccc1-c1oc(C)c(C)[n+]1[O-]	i	7.82*	i	i	i
CCCC(=O)Nc1ccc(-c2csc(N/N=C\c3ccncc3)n2)cc1	i	i	-7.16*	-5.36*	i
CCCC(O)(CCN1CCOCC1)c1ccc(Cl)cc1 (stereo not given)	i	i	i	i	i
Brc1ccc(OCCCCN2CCCCC2)cc1	i	i	i	i	i
Cc1ccc(CC(=O)N2CCN(S(=O)(=O)c3ccccc3)CC2)cc1C	i	i	i	i	i
COc1ccc(CNC[C@@H](CCCCN(C)Cc2ccc(OC)cc2)N2C[C@H](c3ccccc3)N(CCc3ccc(Cl)c(Cl)c3)C(=O)C2=O)cc1	i	i	-8.17*	i	i
Cc1ccccc1SCC(=O)Nc1cc(C(F)(F)F)ccc1N1CCOCC1	i	11*	i	i	i
COCCCN=C1NN=C(c2cc(C)n(Cc3ccco3)c2C)CS1	i	10.5*	i	i	i
CCOC(=O)CSc1nc2ccccc2c(=O)n1CC	i	i	i	i	i
CCC(C)NCCCCOc1cc(C)cc(C(C)C)c1 (stereo not given)	i	i	-7.35*	i	i
Cc1[nH]c2ccccc2c1SCc1n[nH]c(=S)n1C	i	i	i	i	i
CCN1/C(=C/c2ccc3ccccc3[n+]2CCCS(=O)(=O)[O-])C=Cc2cc(C)ccc21	i	i	i	i	i
O=C(CCC1CCCC1)NCc1cccs1	i	i	i	i	i
COc1ccc(CCNC(=S)N2CCN(S(=O)(=O)c3ccc(C)cc3)CC2)cc1	i	i	i	i	i
COc1cccc2sc(N(CCN(C)C)C(=O)c3ccc4c(c3)CCCC4)nc12	i	6.68*	i	i	i
CC(=O)N(C)c1ccc(OCC(O)Cn2c(C)nc3ccccc32)cc1 (stereo not given)	i	i	i	i	i
CCOc1ccc(NS(=O)(=O)c2cc(C(=O)N3CCC3)ccc2Cl)cc1	i	i	i	i	i
O=C(Cc1ccc(Cl)cc1)NCC(=O)N1CCN(Cc2ccccc2)CC1	i	i	i	i	i
Clc1ccc(OCCN2CCOCC2)cc1	i	i	i	i	i
CC1CCN(S(=O)(=O)c2cc([N+](=O)[O-])ccc2Cl)CC1	i	i	i	i	i
CC1CN(C(=O)COC(=O)COc2ccc(C#N)cc2)CC(C)O1 (stereo not given)	i	i	i	i	i
O=S(=O)(c1cccs1)N1CCN(c2ccccc2)CC1	i	i	i	i	i
COC1=C/C(=C/c2c(N)n3nc(CC(=O)N4CCCCC4)sc3nc2=O)C=CC1=O	68.5*	i	i	i	i
CC(Oc1ccc(Cl)cc1Cl)c1nc(-c2ccc(NC(=O)c3cccnc3)cc2)no1 (stereo not given)	i	i	-7.86*	i	i
SMILES	MrgX1 agonist	MrgX1 PAM	RGS4 act	MrgX1 antag	RGS4 inh
COc1ccc(OCc2cc(C(=O)NCCN3CCCc4ccccc43)no2)c(Cl)c1	i	i	-7.47*	i	i
COc1cc(C(=O)Nc2cnc(NC(=O)C(C)C)cc2C)cc(OC)c1OC	i	i	i	-5.68*	i
COC(=O)c1cccc(NC(=O)CCNC(=O)c2ccc([N+](=O)[O-])cc2)c1	i	i	i	-7.85*	i
O=C(O)c1ccc(CNCc2ccc(Cl)cc2)cc1	i	i	i	i	i
O=[N+]([O-])c1nn(-c2ccc3c(c2)OCCO3)n(O)c1=NC1CCN(Cc2ccccc2)CC1	i	i	i	-5.1*	i
CCCCc1cc(=O)oc2cc(C)cc(OCC(=O)NC(Cc3ccc(Cl)cc3)C(=O)O)c12 (stereo not given)	i	i	-8.38*	i	i
O=C(NN1C(=O)C2C3C=CC(C3)C2C1=O)c1ccncc1 (stereo not given)	i	i	i	i	i
Cc1cccc(-n2c(N)c(-c3nc4ccccc4n3C)c3nc4ccccc4nc32)c1	i	i	-7.46*	i	i
COc1ccccc1C1NC=C([N+](=O)[O-])C=C1[N+](=O)[O-] (stereo not given)	28.7*	i	i	i	i
Cn1c(N)c(N=Nc2ccc(S(N)(=O)=O)cc2)c(=O)n(C)c1=O	i	i	i	i	i
CCc1ccc2c(c1)c(N=NC1=NC(=O)CS1)c(O)n2CC	i	i	i	i	4.98*
CC1CCN(CCCCOc2ccc(Br)cc2)CC1	i	i	-7.43*	i	i
Cc1c2ccccc2nc2c(F)c(NC(C)C)c(F)c(F)c12	i	i	i	i	i
CCCCCCSc1cc(-c2nc3cnccn3c2NCc2ccccc2)ccc1OC	i	i	-9.69*	i	i
CCNC(=O)CC1C(=O)N(c2ccc(C)cc2)C(=O)N1CCOC (stereo not given)	i	i	i	i	i
Cc1cc(NC(=O)C(C)C)ncc1NC(=O)Cc1ccccc1	i	i	i	i	i
CCN(CC)c1nc2c(s1)C(=O)CC(C)(C)C2	i	i	i	i	i
CC1(C)CC(=O)C(C2C3=C(CC(C)(C)CC3=O)Oc3ccc4ccccc4c32)C(=O)C1 (stereo not given)	40*	i	i	i	i
CC(C)c1csc(CN2CCN(CCc3ccccc3)C(CCO)C2)n1 (stereo not given)	i	i	i	i	i
S=C1NCCC12C(=S)Nc1ccccc12 (stereo not given)	i	i	i	i	i
CCCNC(=S)N1CCN(c2nc(C)nc3sc4c(c23)CCCC4)CC1	i	i	i	i	i
Cn1c(-c2ccccn2)[n+](C)c2ccccc21	i	i	i	i	i
CC1(C)Cc2ccccc2-c2nc(NCCO)n(-c3ccccc3)c(=O)c21	i	i	i	i	i
